Experimental data from the EternaBench riboswitch data.

Test system: MS2 coat protein
Test: apparent Kd, MS2 coat protein; higher = weaker binding; RNA-MaP array; FMN 200 µM where present
How it was run: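 The apparent Kd comes from binding curves fitted cluster by cluster, filtered, and summarised as a median. Those curves followed SNAP-549-labelled MS2 coat protein from 0.7 or 1.5 nM, doubling to 3 µM, on Illumina sequencing-chip clusters where stalled E. coli RNA polymerase had transcribed the designs, without and then with constant ligand. The buffer was 100 mM Tris-HCl pH 7.5, 80 mM KCl, 4 mM MgCl2, BSA, DTT, yeast tRNA and Tween-20, and green signal was normalised to red-channel RNA signal and control-cluster median Fmax.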

[1] = designed as: OFF switch for flavin mononucleotide, no ligand
[2] = ligand present: flavin mononucleotide, designed as: OFF switch for flavin mononucleotide
[3] = designed as: ON switch for flavin mononucleotide, no ligand
[4] = ligand present: flavin mononucleotide, designed as: ON switch for flavin mononucleotide

| Sequence | apparent Kd [1] | apparent Kd [2] | apparent Kd [3] | apparent Kd [4] |
| --- | --- | --- | --- | --- |
| CUAAAUCAUGUAGGAUAUGGAUGGCGAAGCUACCCAGAAGGACAUGAGGAUCACCCAUGUCAGAACGUCUGCGUUCAGACGUUG | 35.7 nM | 217 nM | – | – |
| CUAAGACGAUGUCACGUUGUCGGGACAGAAGGCACGUACAUGAGGAUCACCCAUGUAAAACACAGUGAGGAUAUGUACCUGCGA | – | – | 30.8 nM | 8.1 nM |
| CUAAGUGCCGGAGGAUAUACAUGAGGAUCACCCAUGUCAGUCUGUUUACAUGUAGAAGGCCGGCGAACAAAGAACUUGCCACGA | 43.8 nM | 242 nM | – | – |
| CUAAUGUAGACAGGAUAUCCUGGACAUGAGGAUCACCCAUGUGCAUAAAAUGGAGAAGGGUCACGGAGGCCCUGUGGGCAGGGU | – | – | 46.3 nM | 9.9 nM |
| CUAAUUAGUCAGAAGGUGCUGCCGGAAUCAUAGCAAGGAUAUGACAUGAGGAUCACCCAUGUACAGAUCCUACAUAAAAUCAGG | 5.73 nM | 8.98 nM | – | – |
| CUACUUAGCCAGAAGGCAAGAGGUACAUGAGGAUCACCCAUGUAGUGAUUGAGGAUAUGGCAAGGUUCUAUGGUGCGUCUAGCC | – | – | 7.53 nM | 5.12 nM |
| CUAUAUAAUACCUCAUGUACAUGAGGAUCACCCAUGUUAACAAAGGAUAUAUUUAUAUUAAUAAAGUAGAAGGUUGUACUAUUU | 19.5 nM | 17.1 nM | – | – |
| CUAUCGUUGCAGAAGGUUAAAUAAUUUCUCAUCUUGUUUACAUGAGGAUCACCCAUGUAUUUGUUGAAGGAUAUGCAAGUGUUG | 12.5 nM | 11 nM | – | – |
| CUAUGAGCGAUAGGAUAUACUGAGAUUGAGUGGGUAGAAGGAUCGAUAGUGUAGAAGACAUGAGGAUCACCCAUGUUAUGGGUU | – | – | 726 nM | 501 nM |
| CUAUGCCGAACAGGAUAUUCGAUCAAAAGGAUAGAAGAAGGGUUACAUGAGGAUCACCCAUGUAUGCACAUGAGGAUCCCUUAA | 255 nM | 296 nM | – | – |
| CUAUGCGGAAUAGGAUAUUCGUUCAUGAGGAUAGAAGAAGGGUUACAUGAGGAUCACCCAUGUAUGCACAUGAGGAUCCCUUAG | 252 nM | 228 nM | – | – |
| CUAUUACGAGGAUAUCGUCAGAGUCACAUGAGGAUCACCCAUGUAUCCCACGGACCGGAAUGAGAAGGCGUUCAUG | 288 nM | 769 nM | – | – |
| CUAUUUAAGCAGAAGGCGUGGGAAAGAUUUACACGAGGAUAUGCGAUAACGGCGUAUGACAUGAGGAUCACCCAUGUACGUGCG | – | – | 7.22 nM | 4.47 nM |
| CUCAAACAUGAGGAUCACCCAUGUCAGGAUAUGAUACUAUGUACUUCGGUACAUAGUAUCAGAAGGGAUAUGAA | 87.6 nM | 111 nM | – | – |
| CUCAUGUCAGGAUAUCAGUAGUAAAAAAAUAAAAUUACUACUGAGAAGGGACAUGAGGAUCACCCAUGUCCGGG | 20.4 nM | 18.4 nM | – | – |
| CUCGGCGCACAGAAGGAUCGGUACAUGAGGAUCACCCAUGUAAGCAAAGAUAGGAUAUGUGGAGCUUACAGGGAAAUUGAACAA | – | – | 74.6 nM | 10.8 nM |
| CUCGUGUAAGGAUAUACGAGUCACGGAAAUAAACCGUGAAGGUAGAAGGUACAUGAGGAUCACCCAUGUAAAAC | 40 nM | 347 nM | – | – |
| CUCGUUAUGUUAGGAUAUGAUGCAUCCCGAUAAUCAGAAGGAACAUGAGGAUCACCCAUGUGACAUUUGGUGAAUACAAGCCAG | 6.79 nM | 7.96 nM | – | – |
| CUCUAUCAUGUAGGAUAUGCGUGUCGAAGCUAUGCAGAAGGACAUGAGGAUCACCCAUGUCUUUCUGUCUGCGGACGGACAGGG | 14.9 nM | 18.2 nM | – | – |
| CUCUUCUCUGAGGAUAUUUUAUGUGUGGACGUGAAAGAAGGCAGUACAUGAGGAUCACCCAUGUGUCCCUCUGU | 126 nM | 216 nM | – | – |
| CUCUUGGCAGGAUAUGCUUUUUUAGACAUGAGGAUCACCCAUGUGAUGAAUAUUGGGUUCGCAGAAGGGCCUGAAU | 54.1 nM | 48.3 nM | – | – |

| Sequence | apparent Kd [1] | apparent Kd [2] | apparent Kd [3] | apparent Kd [4] |
| --- | --- | --- | --- | --- |
| CUCUUGUGAGGAUAUCAGUAGUAAAAAAAUAAAAUUACUACUGAGAAGGCACAUGAGGAUCACCCAUGUCUUUC | 211 nM | 158 nM | – | – |
| CUGACGCAAGCAGGAUAUCUACUGGCGAUGGUACAUGAGGAUCACCCAUGUAGAGAAGGGCUAAGUGGAAGGAUAAAAUAAAAG | 110 nM | 120 nM | – | – |
| CUGACGGCAGGAUAUACAUGAGGAUCACCCAUGUAAAUUUUUCGUUUACCUUGACCGUGUAGAAGGGCCCAACC | 14.8 nM | 14.7 nM | – | – |
| CUGAGCUGAGGAUAUACAUGAGGAUCACCCAUGUGAAGUAGCUUGCGUACAGGCAGAUGUAGAAGGCAGUUCGG | 39.1 nM | 179 nM | – | – |
| CUGGAAUACAGACAUGAGGAUCACCCAUGUUUAAGGGAGGCACAGGAUAUGUCGACGCACCAUAGACAGAAGGGUGACUUGCUU | – | – | 47.8 nM | 20.3 nM |
| CUGGCCCAGCCCGCCUAGUUCGGGAGAAGGAGGAGACAUGAGGAUCACCCAUGUGGCCUUAUCUCCUAGGAUAUCCCGGCGGGU | 5.32 nM | 17.9 nM | – | – |
| CUGGGCGGAGGAUAUACAGGUUGGGCAUAAGUUCGGCUGGGACAUGAGGAUCACCCAUGUAGAAGGUUGUUUAG | 25.3 nM | 23.1 nM | – | – |
| CUGUCGAUAUCAGGAUAUCGAUUAACUACAUGAGGAUCACCCAUGUUGACAUGGAAUAUAACUUGCGAGAAGGGAUAACGAUAG | – | – | 23.4 nM | 13.8 nM |
| CUGUCGAUAUCAGGAUAUCGUUUACAUACAUGAGGAUCACCCAUGUAGAUGAUCAGCCUAAUAUACGAGAAGGGAUAACGAUAG | – | – | 10.2 nM | 9.04 nM |
| CUGUCGAUAUCAGGAUAUCGUUUACAUACAUGAGGAUCACCCAUGUAGAUGAUCAGCCUAAUAUACGAGAAGGGAUAUCGAUAG | – | – | 9.26 nM | 8.59 nM |
| CUGUUACAUGAGGAUCACCCAUGUCAGGAUAUUUCUAUAGCGUCCUGCCGACGCAUAGAAAGAAGGGAUGGUGA | 48.6 nM | 83.8 nM | – | – |
| CUGUUAUAGGUCCAGAAUUACAACAUGAGGAUCACCCAUGUGCAGGAUAUCGGGUUGAUAGGCGCCGAGAAGGGUAUAGUCACG | 75.8 nM | 70.8 nM | – | – |
| CUGUUCCGUGUAGGAUAUGCAUAUUCUCAUUAUGCAGAAGGACAUGAGGAUCACCCAUGUAUGUUAUUAUCAUGUGUUACAUGU | 31.4 nM | 163 nM | – | – |
| CUUAGUAUCUAGGAUAUCUAGUACAUAGUAUCUAGAGAAGGAGAUACAUGAGGAUCACCCAUGUUCUGUGAUCU | 272 nM | 40.4 nM | – | – |
| CUUAUGUGAGGAUAUCAGUAGUAAAAAAAUAAAAUUACUACUGAGAAGGCACAUGAGGAUCACCCAUGUGCCUC | 14.4 nM | 13.4 nM | – | – |
| CUUAUGUGAGGAUAUGUACAGAAAAAAAAGGGUGUAACUGUACAGAAGGCACAUGAGGAUCACCCAUGUGCAUU | 60.8 nM | 50.4 nM | – | – |
| CUUCGACAUGAGGAUCACCCAUGUCAGGAUAUUGUGUAUCGGGUUUUUUACGGAAAGGCGAGAAGGGAUGUGUG | 27.6 nM | 22.3 nM | – | – |
| CUUCUGUGAGGAUAUGUUAGUUCCCAGCAAAUCGCUGGGAGACAGAAGGCACAUGAGGAUCACCCAUGUGGGCG | 39.2 nM | 221 nM | – | – |
| CUUCUGUGAGGAUAUUGACCAGUAGCUGACCUAGUACUGGAUGAGAAGGCACAUGAGGAUCACCCAUGUGGCAC | 19.5 nM | 104 nM | – | – |
| CUUUAGUGAGGAUAUGUGGCUUCGAUCGUGAGAUCGAGGCUACAGAAGGCACAUGAGGAUCACCCAUGUUUCUU | 17.2 nM | 81 nM | – | – |
| CUUUCGUGAGGAUAUGUGGCUUCGAUCGUAAAAUCGAGGCUACAGAAGGCACAUGAGGAUCACCCAUGUUCCUC | 36.2 nM | 528 nM | – | – |
